Assay results gathered from unrelated publications.
Lines come from different studies, so protocols differ.
UCK1: UCK1 (Homo sapiens, UniProt Q9HA47)
Nectin-4: Nectin-4 (Homo sapiens, UniProt Q96NY8)
PIK3C2B: Phosphatidylinositol 4-phosphate 3-kinase C2 domain-containing subunit beta (PIK3C2B, Homo sapiens, UniProt O00750)

Structure (SMILES) | target | test | Kd
Nc1ccn([C@@H]2O[C@H](CO)[C@@H](O)[C@H]2O)c(=O)n1 | UCK1 | binding, fluorescence | 0.0159 µM
CCCCc1nc2cc(/C=C/C(=O)NO)ccc2n1CCN(CC)CC | Histone deacetylase 2 (HDAC2, Homo sapiens, UniProt Q92769) | cell-free assay | 1.3 µM
CCCC[C@@H]1NC(=O)[C@H](Cc2ccc(O)cc2)NC(=O)[C@@H]2CCCN2C(=O)[C@H](CC(=O)O)NC(=O)[C@H](C)NC(=O)[C@H](Cc2ccccc2)NC(=O)[C@@H]2CSCCC(=O)N3CN(CN(C3)C(=O)CCSC[C@@H](C(=O)N[C@@H](C)C(N)=O)NC1=O)C(=O)CCSC[C@H](NC(C)=O)C(=O)N[C@@H](CC(C)(C)C)C(=O)N1CCC[C@H]1C(=O)N[C@@H](CCC(=O)O)C(=O)N[C@H](CCCCNC(=O)CCc1cn(CC(=O)N[C@H]3CSCCC(=O)N4CN5CN(C4)C(=O)CCSC[C@H](NC(=O)[C@@H](CC(=O)O)NC(=O)[C@H](Cc4cccc6ccccc46)NC(=O)[C@@H]4CCCN4C3=O)C(=O)N[C@@H](CCSC)C(=O)N[C@@H](CCCCNC(=N)N)C(=O)N[C@@H](CC(=O)O)C(=O)N[C@@H](Cc3c[nH]c4ccccc34)C(=O)N[C@@H](CO)C(=O)N[C@@H]([C@@H](C)O)C(=O)N3CCC[C@H]3C(=O)N3C[C@H](O)C[C@H]3C(=O)N[C@@H](Cc3c[nH]c4ccccc34)C(=O)N[C@H](C(N)=O)CSCCC5=O)nn1)C(=O)N1CCC[C@H]1C(=O)N[C@@H](Cc1ccc(O)cc1)C(=O)N2 | Nectin-4 | binding, SPR | 0.001 µM
CC(=O)N[C@H](C(=O)N1C[C@H](O)C[C@H]1C(=O)NCc1ccc(-c2scnc2C)cc1)C(C)(C)SCCCCCCNC(=O)C[C@@H]1N=C(c2ccc(Cl)cc2)c2c(sc(C)c2C)-n2c(C)nnc21 | Bromodomain-containing protein 3, BD2 (BRD3, Homo sapiens, UniProt Q15059) | binding, ITC | 0.039 µM
CCN(CC)c1ccc2cc(C(=O)NCCNC(=O)c3ccc(-c4cc(-c5ccc(C#N)cc5)nc(-c5ccco5)c4)cc3)c(=O)oc2c1 | Myc proto-oncogene protein (MYC, Homo sapiens, UniProt P01106) | binding, SPR | 0.151 µM
CCCC[C@@H]1NC(=O)[C@H](Cc2ccc(O)cc2)NC(=O)[C@@H]2CCCN2C(=O)[C@H](CC(=O)O)NC(=O)[C@H](C)NC(=O)[C@H](Cc2ccccc2)NC(=O)[C@@H]2CSCCC(=O)N3CN(CN(C3)C(=O)CCSC[C@@H](C(=O)N[C@@H](CNC(=O)Cn3cc(CCC(=O)NCCC(=O)N(C)CC(=O)N(C)CC(=O)N(C)CC(=O)N(C)CC(=O)N(C)CC(=O)N(C)CC(=O)N(C)CC(=O)N(C)CC(=O)N(C)CC(=O)N(C)CC(=O)N[C@H]4CSCCC(=O)N5CN6CN(C5)C(=O)CCSC[C@H](NC(=O)[C@@H](CC(=O)O)NC(=O)[C@H](Cc5cccc7ccccc57)NC(=O)[C@@H]5CCCN5C4=O)C(=O)N[C@@H](CCSC)C(=O)N[C@@H](CCCCNC(=N)N)C(=O)N[C@@H](CC(=O)O)C(=O)N[C@@H](Cc4c[nH]c5ccccc45)C(=O)N[C@@H](CO)C(=O)N[C@@H]([C@@H](C)O)C(=O)N4CCC[C@H]4C(=O)N4C[C@H](O)C[C@H]4C(=O)N[C@@H](Cc4c[nH]c5ccccc45)C(=O)N[C@H](C(N)=O)CSCCC6=O)nn3)C(N)=O)NC1=O)C(=O)CCSC[C@H](NC(C)=O)C(=O)N[C@@H](CC(C)(C)C)C(=O)N1CCC[C@H]1C(=O)N[C@@H](CCC(=O)O)C(=O)N[C@H](C)C(=O)N1CCC[C@H]1C(=O)N[C@@H](Cc1ccc(O)cc1)C(=O)N2 | Nectin-4 | binding, SPR | 0.0026 µM
CCCCCC(C)=O | Or85b (Drosophila melanogaster, UniProt Q9VHQ7) | binding, MST | ~0.8 µM
NC(=O)c1ncn([C@@H]2O[C@H](COP(=O)(O)O)[C@@H](O)[C@H]2O)c1N | Adenylosuccinate lyase (ADSL, Homo sapiens, UniProt P30566) | binding, ITC | 34 µM
Cc1nc(NC(=O)N2CCC[C@H]2C(N)=O)sc1-c1ccnc(C(C)(C)C(F)(F)F)c1 | PIK3C2B | binding, competition with immobilised ligand | 0.315 µM
CCCC[C@@H]1NC(=O)[C@H](Cc2ccc(O)cc2)NC(=O)[C@@H]2CCCN2C(=O)[C@H](CC(=O)O)NC(=O)[C@H](C)NC(=O)[C@H](Cc2ccccc2)NC(=O)[C@@H]2CSCCC(=O)N3CN(CN(C3)C(=O)CCSC[C@@H](C(=O)N[C@@H](CNC(=O)CCc3cn(CCOCCOCCOCCOCCOCCOCCOCCOCCOCCOCCOCCOCCC(=O)NCCC(=O)N(C)CC(=O)N(C)CC(=O)N(C)CC(=O)N(C)CC(=O)N(C)CC(=O)N(C)CC(=O)N(C)CC(=O)N(C)CC(=O)N(C)CC(=O)N(C)CC(=O)NCCCC[C@@H]4NC(=O)[C@H](Cc5cccc6ccccc56)NC(=O)[C@@H]5CCCN5C(=O)[C@@H](NC(C)=O)CSCCC(=O)N5CN6CN(C5)C(=O)CCSC[C@H](NC4=O)C(=O)N[C@@H](CCSC)C(=O)N[C@@H](CCCCNC(=N)N)C(=O)N[C@@H](CC(=O)O)C(=O)N[C@@H](Cc4c[nH]c5ccccc45)C(=O)N[C@@H](CO)C(=O)N[C@@H]([C@@H](C)O)C(=O)N4CCC[C@H]4C(=O)N4C[C@H](O)C[C@H]4C(=O)N[C@@H](Cc4c[nH]c5ccccc45)C(=O)N[C@H](C(N)=O)CSCCC6=O)nn3)C(N)=O)NC1=O)C(=O)CCSC[C@H](NC(C)=O)C(=O)N[C@@H](CC(C)(C)C)C(=O)N1CCC[C@H]1C(=O)N[C@@H](CCC(=O)O)C(=O)N[C@H](C)C(=O)N1CCC[C@H]1C(=O)N[C@@H](Cc1ccc(O)cc1)C(=O)N2 | Nectin-4 | binding, SPR | 0.002 µM
Nc1ncnc2c1ncn2[C@@H]1O[C@H](COP(=O)(O)O)[C@@H](O)[C@H]1O | Adenylosuccinate lyase (ADSL, Homo sapiens, UniProt P30566, R303C) | binding, ITC | 130 µM
O=c1ccn([C@@H]2O[C@H](CO)[C@@H](O)[C@H]2O)c(=O)[nH]1 | UCK1 | binding, fluorescence | 0.0564 µM
Cc1cc(Nc2cc3ncccc3c(N[C@@H]3C[C@H]4CC[C@@H](C3)N4CCC#N)n2)n[nH]1 | Mitogen-activated protein kinase kinase kinase 3 (MAP3K3, Homo sapiens, UniProt Q99759) | binding, competition with immobilised ligand | 0.1 µM
C=CC(=O)N1CCC(C(=O)NCC(=O)N2CCN(c3nc(-c4cnc(N)nc4C(F)F)nc(N4CCOCC4)n3)CC2)CC1 | PIK3C2B | binding, competition with immobilised ligand | 0.081 µM
NC(=O)C1=CN([C@@H]2O[C@H](COP(=O)(O)OP(=O)(O)OC[C@H]3O[C@@H](n4cnc5c(N)ncnc54)[C@H](OP(=O)(O)O)[C@@H]3O)[C@@H](O)[C@H]2O)C=CC1 | ZMO1885 (Zymomonas mobilis, UniProt Q5NLA1, Y343W) | binding | 702 µM
Cc1cnc(-c2ccc(-c3ccc(NC(=O)Nc4c(F)cc(F)cc4F)cc3F)c3c2C(=O)NC3)[nH]1 | Cytoplasmic tyrosine-protein kinase BMX (BMX, Homo sapiens, UniProt P51813) | binding, competition with immobilised ligand | 0.014 µM
CCC(=O)N1CCC(C(=O)N(C)CC(=O)N2CCN(c3nc(-c4cnc(N)nc4C(F)F)nc(N4CCOCC4)n3)CC2)CC1 | PIK3C2B | binding, competition with immobilised ligand | 0.365 µM
